# Screens from PubChem.
# Only some compounds are listed: those with a hit (about 3.9% of all), similar ones and a draw of the others.
# SR-BI uptake up = activators of SR-BI mediated HDL lipid uptake; CHO ldlA[mSR-BI] cells, DiI-HDL uptake fluorescence, 3 h; 100 = double the neutral-control signal; activation, % at 12.5 µM; 320,000 tested, 0.096% active; AID 504775;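 active means mean replicate activation of at least 60% and every replicate at or above 60%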;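 further: 0% = median plate neutral-control signal and 100% = twice that signal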
#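 Assay system: CHO ldlA[mSR-BI] cells, LDL receptor-null, SR-BI overexpressing; medium: Ham's F12 with 0.5% BSA, HEPES 25 mM, pH 7.4; also added: DiI-HDL 10 µg/mL; timing: 3 h uptake period with compound, 37 °C; signal: DiI fluorescence, bottom read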
# FXN GAA850 act = increases GAA850 frataxin promoter reporter activity; HEK293 lucGAA850 FXN promoter luciferase reporter, 24 h; percent of 10 µM SAHA response; activation, % at 6 µM; 360,000 tested, 0.56% active; AID 540364;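 active means activation above the average of all compounds screened plus 3 SD, cutoff fixed separately per campaign, cut at about 7.5% in these data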;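 further: 0% = DMSO wells and 100% = 10 µM SAHA wells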
# HIF act = HIF pathway transcriptional activation | activation, % at 7.5 µM (by protocol) | 300,000 tested, 0.32% active | U2OS HRE-luciferase reporter, luminescence; normalized: DMSO 0%, desferrioxamine 100%;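 active means mean activation of at least 10% of the iron chelator positive control signal, with at least half of replicates also reaching 10%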
# AHR activator = activators of human aryl hydrocarbon receptor; P35869; AHR-responsive luciferase reporter cells, luminescence; activation, % at 5 µM; 320,000 tested, 2.5% active; AID 2796; in the data active means activation above about 47%;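 further: 0% = vehicle wells and 100% = reference agonist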
# ABCB6 inh MLPCN = inhibitors of human ABC transporter ABCB6. Q9NP58. K562-ABCB6 porphyrin accumulation, flow cytometry, 1 h; stronger effect = lower value. fluorescence ratio to DMSO, % at 10 µM. 360,000 tested, 0.19% active. AID 602162;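 active means fluorescence ratio to DMSO below 75%, the collection mean minus 3 SD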;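 further: signal is porphyrin accumulated inside mitochondria; 100% equals median channel fluorescence of DMSO control wells; lower ratio means ABCB6 inhibition with less porphyrin fluorescence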
# SR-BI DiI inh = mouse SR-BI HDL lipid transfer inhibition | Q61009 | ldlA[mSR-BI] CHO cells, DiI-HDL uptake fluorescence, 3 h | inhibition, % at 12.5 µM | 320,000 tested, 0.96% active | AID 488896;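 active means mean replicate inhibition of at least 70% and a set share of replicates each scoring 70 or more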;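 further: 0% = median of neutral control wells and 100% = median of positive control wells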
# GAA30 counter = GAA30 FXN promoter activation counter-screen. shares compounds with FXN GAA850 act. HEK293 lucGAA30 FXN promoter luciferase, 24 h; DMSO = 0%, 5 µM ipriflavone = 100%. activation, % at 6 µM. 1,900 tested, 66% active;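 active means mean activation above the mean of solvent-only control wells plus 3 SD, cut at about 22% in these data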;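 further: counterscreen of GAA850 promoter hits where activity marks nonselective or luminescence artifacts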
# GAA850 confirm = GAA850 FXN promoter activation confirmation | HEK293 lucGAA850 FXN promoter luciferase reporter, 24 h; 100% = activation by SAHA | activation, % at 6 µM | 1,900 tested, 86% active | shares compounds with FXN GAA850 act;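 active means mean activation above a set limit taken from the primary screen, cut at about 8% in these data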;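 further: 0% = DMSO wells and 100% = 10 µM SAHA wells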
# The depositor's hits bear a star; . = no result shown.
SMILES,SR-BI uptake up,FXN GAA850 act,HIF act,AHR activator,ABCB6 inh MLPCN,SR-BI DiI inh,GAA30 counter,GAA850 confirm
O=S(N1CCCCC1)C12CC3CC(CC(C3)C1)C2 (centres undefined),20,-1,0,0,103,-20,.,.
CCCC(=O)Nc1ccc2nc(C)n(Cc3ccccc3Cl)c(=O)c2c1,9,3,-1,11,94,-9,.,.
CC(Nc1cc(N2CCNCC2)ccc1[N+](=O)[O-])c1ccccc1 (centres undefined),-15,8.5*,1,9,101,15,12,7
COc1ccc2nc(SC(C(=O)c3ccccc3)c3ccccc3)nc(C)c2c1 (centres undefined),-58,11*,0,1,96,58,20,19*
O=C(NCC(=O)N1CCN(C(=O)c2ccco2)CC1)c1cccc(Cl)c1,2,1,.,-1,95,-2,.,.
C=C[C@@]1(C)CC(=O)[C@]2(O)[C@@]3(C)[C@@H](O)CCC(C)(C)[C@@H]3[C@H](OC(C)=O)[C@H](O)[C@@]2(C)O1,-25,12*,-1,-1,95,25,7,14*
CCN(CC)S(=O)(=O)c1cc(NC(=O)Cn2ncc(Cl)c(Cl)c2=O)ccc1C,.,12*,-4,1,100,.,11,15*
CC(C)Cn1cnc2c(SCc3ccccc3F)nc(N)nc21,-12,8.9*,.,.,86,12,95*,35*
Cc1ccc2nc(/C=C/c3cccc(F)c3)ccc2c1,-7,9.5*,1,48*,92,7,101*,30*
Cc1c(Cl)cccc1N=Cc1ccc([N+](=O)[O-])s1,19,9.2*,2,6,114,-19,6,6
O=C(O)c1ccc(/C=N/Nc2cccc(C(F)(F)F)c2)cc1,14,10*,3,14,103,-14,99*,39*
CCc1ccc(Oc2cc(Cl)nc(N)n2)cc1,2,7.7*,2,12,97,-2,103*,36*
NC(=O)CC1C(=O)N(c2ccccc2)C(=S)N1NC(=O)c1ccccc1 (centres undefined),11,8.9*,-1,.,100,-11,77*,20*
CC1CCCN(c2nc3ccsc3c(=O)s2)C1 (centres undefined),1,11*,3,-5,96,-1,82*,35*
Cc1c(Cl)ccc2sc(NC(=O)c3ccco3)nc12,-43,7.7*,5,25,97,43,105*,38*
NS(=O)(=O)c1ccc(-n2nncc2-c2ccco2)cc1,-2,-1,0,-2,105,2,.,.
NC(=O)c1cc(NC(=O)CCNS(=O)(=O)c2cccc(C(F)(F)F)c2)cc(C(N)=O)c1,8,-1,0,2,104,-8,.,.
CCN(CC)S(=O)(=O)c1ccc2c(c1)C(=NO)c1cc(S(=O)(=O)N(CC)CC)ccc1-2,-33,10*,-3,0,97,33,-11,19*
CC(C)c1cc(C(=O)Nc2cc(Br)ccc2O)no1,0,9.9*,2,42,96,0,97*,33*
CCCCOCCCn1c(-c2ccco2)nc2nc3ccccc3nc21,0,3,0,4,109,0,.,.
Cc1cc(SCc2ccc(F)cc2)nc(=O)[nH]1,13,3,1,-1,99,-13,.,.
Cc1ccc(NC(=O)Nc2ccc(Cl)cn2)cc1,-14,8.2*,2,.,101,14,94*,32*
COCCNC(=S)N1CCN(S(=O)(=O)c2ccc(Cl)s2)CC1,12,1,0,0,99,-12,.,.
O=C1Nc2ccccc2Nc2ccc([N+](=O)[O-])cc21,.,8.3*,-14,31,92,.,115*,35*
Cc1ccc(C)c(Cn2nnc3c(=O)[nH]c(C4CCN(C(=O)c5cccs5)CC4)nc32)c1,-10,0,0,4,83,10,.,.
SMILES,SR-BI uptake up,FXN GAA850 act,HIF act,AHR activator,ABCB6 inh MLPCN,SR-BI DiI inh,GAA30 counter,GAA850 confirm
O=C(CS(=O)(=O)c1ccccc1)N1CCc2ccccc21,6,8.5*,1,33,93,-6,99*,30*
COc1ccccc1OCc1nc2ccccc2n1C,3,4,3,25,97,-3,.,.
CCN(C[C@H]1N[C@@](CC)(C(=O)OC)[C@H]2C(=O)N(Cc3ccccc3)C(=O)[C@@H]12)C(=O)Nc1ccc(C)cc1,-32,14*,.,2,103,32,33*,12*
O=C1N=C(N2CCCCC2)S/C1=C\c1ccncc1,21,3,1,7,98,-21,.,.
N/N=C(/Cc1nc2ccccc2[nH]1)c1ccc([N+](=O)[O-])cc1,-40,4,4,20,104,40,.,.
Cn1c(O)c(N=NC(=O)c2ccco2)c2ccccc21,-2,8.4*,0,42,99,2,144*,38*
CCn1c(O)c(/C=C2\C=Nc3ccccc32)sc1=Nc1ccc(C)cc1,-63,3,0,0,94,63,.,.
Cc1cccc2cc(/C=N/Nc3ccc(C(=O)O)cc3)c(Cl)nc12,1,12*,2,6,97,-1,128*,49*
CCOC(=O)c1ccc2[nH]c3c(c2c1)CCCCC3=O,-12,8.1*,1,0,99,12,65*,25*
COc1ccc(OCC(=O)Nc2ccc3c(c2)OCO3)cc1,.,-1,0,3,102,.,.,.
COc1ccccc1NC(=O)c1cc(N)cc(C(=O)Nc2ccccc2OC)c1,-4,1,0,40,96,4,.,.
O=C(/C=C\c1ccccc1OC(=O)c1ccccc1F)c1cc2ccccc2o1,24,10*,4,59*,102,-24,94*,29*
